Test results as given in ChEMBL document CHEMBL1138882, “The design, synthesis, and evaluation of organ-specific iron chelators” (J Med Chem, 2006).

What was measured:
Monkey = experiment: Iron clearing efficiency in monkey at 150 umol/kg; type: functional, Sapajus apella
Outline: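 Cebus apella monkeys (3.5–4 kg) iron-overloaded with iv iron dextran (~500 mg Fe/kg), ≥60 d before use; single po 150 μmol/kg (monosodium salt or 40% Cremophor RH-40/water). Feces and urine collected every 24 h, 4 d before to 5 d after dosing; iron by flame AAS. ICE = 2-day post-drug output minus 4-day pre-drug mean, over theoretical (2:1 complex), percent; mean ± SEM.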

[1] = Drug level in Sprague-Dawley rat plasma at 300 umol/kg, sc after 2 hrs; type: ADME, organism-based
Outline: (§1)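 Plasma: male Sprague-Dawley rats (250–350 g) dosed sc once at 300 μmol/kg as monosodium salt; blood by cardiac puncture into sodium citrate, centrifuged; methanol deproteinization, filtered, HPLC-UV 310 nm, detection limit 0.5 μM; μM, mean of n = 3 per time point.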

Rattus norvegicus [2] = experiment: Toxicity in Sprague-Dawley rat at 384 umol/kg, po; type: organism-based; conditions: in vivo
Outline: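 Male Sprague-Dawley rats (250–300 g), fasted overnight, gavaged once daily at 384 μmol/kg/d for up to 10 d; fed ~3 h post-dose for 5 h, then fasted. Age-matched controls; monitored at least three times daily, moribund animals euthanized; survivors sacrificed one day after last dose for histopathology.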

Rattus norvegicus [3] = experiment: Iron clearing efficiency in Sprague-Dawley rat at 300 umol/kg, po; type: functional
Outline: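 Bile-duct-cannulated, non-iron-overloaded male Sprague-Dawley rats (400–450 g) given single oral dose, 150 or 300 μmol/kg, as water solution, in 40% Cremophor RH-40/water, or monosodium salt. Bile every 3 h up to 48 h, urine every 24 h; iron by flame AAS. Efficiency = (treated minus control iron excretion)/theoretical output (2:1 complex), percent; mean ± SEM.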

Rattus norvegicus [4] = experiment: Drug level in Sprague-Dawley rat kidney at 300 umol/kg, sc after 0.5 hrs; type: ADME, organism-based; conditions: in vivo
Outline: (§2)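 Kidney level after single sc 300 μmol/kg monosodium salt in male Sprague-Dawley rats (250–350 g), n = 3 per time point. Water homogenate (1:2 w/v), methanol protein precipitation, 0.2 μm filtration, RP amide C16 HPLC with UV at 310 nm; linear range 1–1000 μM; reported as nmol/g wet weight, mean.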

[5] = (§3) Drug level in Sprague-Dawley rat plasma at 300 umol/kg, sc after 0.5 hrs; type: ADME, organism-based; conditions: Sprague-Dawley, plasma, 300 umol/kg; outline: as §1
Rattus norvegicus [6] = experiment: Drug level in Sprague-Dawley rat heart at 300 umol/kg, sc after 0.5 hrs; type: ADME, organism-based; conditions: in vivo
Outline: (§4)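 Heart drug level: male Sprague-Dawley rats (250–350 g), single sc injection of monosodium salt, 300 μmol/kg; CO2 euthanasia at set times (n = 3 per time point). Tissue homogenized in water 1:2 (w/v), proteins precipitated with 3 vol CH3OH at −20 °C 20 min, filtered; reversed-phase HPLC, UV 310 nm, calibration-curve quantitation; nmol/g wet weight, mean.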

[7] = Partition coefficient, log P of the compound; type: physicochemical; conditions: octanol/water
Outline: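 Shake-flask direct partition between octanol and TRIS buffer, pH 7.4; expressed as log of the fraction in the octanol layer (log P_app).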

Rattus norvegicus [8] = experiment: Drug level in Sprague-Dawley rat pancreas at 300 umol/kg, sc after 1 hr; type: ADME, organism-based; conditions: in vivo
Outline: (§5)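 Pancreas concentration: single sc 300 μmol/kg (monosodium salt) to male Sprague-Dawley rats (250–350 g), three rats per time point, CO2 euthanasia. Tissue homogenate in water (1:2 w/v), CH3OH protein precipitation, filtration, RP HPLC with 310 nm UV detection; nmol/g wet weight, mean.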

Rattus norvegicus [9] = experiment: Drug level in Sprague-Dawley rat liver at 300 umol/kg, sc after 0.5 hrs; type: ADME, organism-based; conditions: in vivo
Outline: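 Liver sampled from male Sprague-Dawley rats (250–350 g) given one sc dose, 300 μmol/kg, as monosodium salt; n = 3 per time point. Homogenized in water, methanol-precipitated, filtered, analysed by HPLC-UV at 310 nm against calibration curves; nmol compound per g wet weight, mean; O-demethylated metabolite also measured.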

Rattus norvegicus [10] = experiment: Drug level in Sprague-Dawley rat pancreas at 300 umol/kg, sc after 4 hrs; type: ADME, organism-based; conditions: in vivo; outline: as §5
Rattus norvegicus [11] = experiment: Drug level in Sprague-Dawley rat heart at 300 umol/kg, sc after 4 hrs; type: ADME, organism-based; conditions: in vivo; outline: as §4
Rattus norvegicus [12] = experiment: Drug level in Sprague-Dawley rat heart at 300 umol/kg, sc after 8 hrs; type: ADME, organism-based; conditions: in vivo; outline: as §4
Rattus norvegicus [13] = experiment: as §3; type: ADME, organism-based; conditions: in vivo, 0.5 h; outline: as §1
Rattus norvegicus [14] = experiment: Drug level in Sprague-Dawley rat kidney at 300 umol/kg, sc after 1 hr; type: ADME, organism-based; conditions: in vivo; outline: as §2

| SMILES | Activity (Monkey) | concentration at 2 h [1] | Activity (Rattus norvegicus [2]) | Activity (Rattus norvegicus [3]) | Drug uptake (Rattus norvegicus [4]) | concentration at 0.5 h [5] | Drug uptake (Rattus norvegicus [6]) | logP [7] | Drug uptake (Rattus norvegicus [8]) | Drug uptake (Rattus norvegicus [9]) | Drug uptake (Rattus norvegicus [10]) | Drug uptake (Rattus norvegicus [11]) | Drug uptake (Rattus norvegicus [12]) | Cp (Rattus norvegicus [13]) | Drug uptake (Rattus norvegicus [14]) |
| --- | --- | --- | --- | --- | --- | --- | --- | --- | --- | --- | --- | --- | --- | --- | --- |
| O=C(O)[C@H]1CSC(c2ccc(O)cc2O)=N1 | 4.2% | 5 µM | Non-toxic | 2.9% | 667 nmol/g | 209 µM | – | – | – | – | – | – | – | – | – |
| O=C(O)[C@H]1CSC(c2cc(O)ccc2O)=N1 | 1.8% | – | Non-toxic | – | 629 nmol/g | – | 42 nmol/g | -1.52 | – | – | – | – | – | – | – |
| COc1ccc(O)c(C2=N[C@@](C)(C(=O)O)CS2)c1 | 18.9% | – | Toxic | 6.3% | – | 803 µM | 208 nmol/g | -0.61 | 153 nmol/g | 382 nmol/g | – | – | – | – | – |
| COc1ccc(O)c(C2=N[C@@H](C(=O)O)CS2)c1 | 12% | – | Non-toxic | 8.9% | – | – | 380 nmol/g | -0.81 | – | 564 nmol/g | 45 nmol/g | 61 nmol/g | – | – | – |
| COc1ccc(C2=N[C@@H](C(=O)O)CS2)c(O)c1OC | 12.4% | – | Non-toxic | 11.9% | – | – | 185 nmol/g | -1.28 | – | – | – | – | – | – | – |
| COc1ccc(C2=N[C@@](C)(C(=O)O)CS2)c(O)c1OC | – | – | Toxic | 16.6% | 1375 nmol/g | – | 259 nmol/g | -0.95 | – | 924 nmol/g | – | – | 3 nmol/g | 907 µM | – |
| COc1ccc(C2=N[C@@H](C(=O)O)CS2)c(O)c1 | 16.2% | – | Non-toxic | 11.6% | – | – | – | – | – | – | – | – | – | – | – |
| COc1ccc(C2=N[C@@](C)(C(=O)O)CS2)c(O)c1 | 24.4% | – | Toxic | 6.6% | 282 nmol/g | – | – | – | – | – | – | – | – | – | – |
| C[C@]1(C(=O)O)CSC(c2cc(O)ccc2O)=N1 | 12.6% | – | Non-toxic | 1% | 1216 nmol/g | – | – | -1.14 | – | – | – | – | – | – | – |
| C[C@]1(C(=O)O)CSC(c2ccc(O)cc2O)=N1 [DEFERITRIN] | 16.8% | 13 µM | Non-toxic | 1.1% | 361 nmol/g | 92 µM | – | – | – | 124 nmol/g | – | – | – | – | 179 nmol/g |
